Test results: ChEMBL document CHEMBL1914380, “Polyalkoxybenzenes from plants. 5. Parsley seed extract in synthesis of azapodophyllotoxins featuring strong tubulin destabilizing activity in the sea urchin embryo and cell culture assays” (J Med Chem, 2011)
The source made the active and inactive calls. The rule behind the calls is not given here. Where a SMILES comes first, the peptide text is derived from it. The star is where a group is joined. Cbz = O=C(OCc1ccccc1)*; CH2F = FC*

Columns and labels:
A549 [1] = test: Inhibition of microtubule polymerization in human A549 cells assessed as total disruption of interphase microtubule network at > 5 uM after 8 hrs by immunofluorescence microscopy; assay type: cell-based
P388 = test: Cytotoxicity against mouse P388 cells assessed as cell viability after 48 hrs by trypan blue exclusion assay; assay type: functional, cell-based; conditions: P388, 48 h
Paracentrotus lividus [2] = test: Antimitotic activity against Paracentrotus lividus embryo assessed as cleavage alteration treated 10 to 25 mins post fertilization followed by 45 to 60 mins before the first mitotic cycle completion by sea urchin embryo assay; assay type: functional
A549 [3] = test: Cytotoxicity against human A549 cells assessed as cell viability after 24 hrs by MTT assay; assay type: functional, cell-based; conditions: A549, 24 h
In short: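 A549 human lung carcinoma cells; growth inhibition measured by MTT assay. IC50 derived from dose-response curves, mean ± SD of three independent experiments.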

Paracentrotus lividus [4] = test: Antimitotic activity against Paracentrotus lividus embryo assessed as embryo spinning treated 10 to 25 mins post fertilization followed by 45 to 60 mins before the first mitotic cycle completion by sea urchin embryo assay; assay type: functional
A549 [5] = test: Cell cycle arrest in human A549 cells at 50 uM after 24 hrs using propidium iodide staining by flow cytometry; assay type: functional, cell-based
Paracentrotus lividus [6] = test: Antimitotic activity against Paracentrotus lividus embryo assessed as cleavage arrest treated 10 to 25 mins post fertilization followed by 45 to 60 mins before the first mitotic cycle completion by sea urchin embryo assay; assay type: functional
A549 [7] = test: Inhibition of microtubule polymerization in human A549 cells assessed as total disruption of interphase microtubule network at 0.1 uM after 8 hrs by immunofluorescence microscopy; assay type: cell-based
In short: (§1)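 A549 cells incubated 8 h with compound at 0.1, 0.5, 1 and 5 μM; DMSO vehicle as negative control. Microtubules labelled by indirect immunofluorescence and examined by fluorescence microscopy. Value is the concentration giving total interphase microtubule disassembly, from three independent experiments.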

Jurkat [8] = test: Induction of apoptosis in human Jurkat cells assessed as procaspase-2 cleavage at 50 nM after 48 hrs by Western blotting; assay type: functional, cell-based
In short: (§2)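 Jurkat cells treated at 50 nM for 24 or 48 h; untreated control, etoposide 2 μM 24 h as comparator. Total lysates prepared in SDS-Laemmli buffer and immunoblotted with monoclonal anti-caspase-9, anti-caspase-2 and anti-procaspase-8 antibodies. β-Actin served as loading control.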

Jurkat [9] = test: Cytotoxicity against human Jurkat cells assessed as cell viability after 48 hrs by trypan blue exclusion assay; assay type: functional, cell-based
In short: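 Jurkat T-leukemia cells; proliferation inhibition measured by trypan blue assay, giving IC50.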

Jurkat [10] = test: Induction of apoptosis in human Jurkat cells assessed as procaspase-9 cleavage at 50 nM after 24 hrs by Western blotting; assay type: functional, cell-based; in short: as §2
Jurkat [11] = test: Induction of apoptosis in human Jurkat cells assessed as reduction in procaspase-8 levels at 50 nM after 48 hrs by Western blotting; assay type: functional, cell-based; in short: as §2
A549 [12] = test: Inhibition of microtubule polymerization in human A549 cells assessed as total disruption of interphase microtubule network at 5 uM after 8 hrs by immunofluorescence microscopy; assay type: cell-based; in short: as §1
A549 [13] = test: Inhibition of microtubule polymerization in human A549 cells assessed as total disruption of interphase microtubule network at 0.5 uM after 8 hrs by immunofluorescence microscopy; assay type: cell-based; in short: as §1
Jurkat [14] = test: Induction of apoptosis in human Jurkat cells assessed as hypodyploid cells at 50 nM after 48 hrs by annexin-V FITC/7-ADD staining-based flow cytometric analysis (reference value: 12.2%); assay type: functional
Jurkat [15] = test: Cell cycle arrest in human Jurkat cells assessed as accumulation of cells in G2/M phase at 20 nM after 24 hrs by propidium iodide staining-based flow cytometry; assay type: functional
In short: (§3)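 Jurkat cells treated for 24 h, then stained with propidium iodide. DNA content analysed by flow cytometry for cell-cycle distribution.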

Jurkat [16] = test: Induction of apoptosis in human Jurkat cells assessed as procaspase-9 cleavage at 50 nM after 48 hrs by Western blotting; assay type: functional, cell-based; in short: as §2
Jurkat [17] = test: Induction of apoptosis in human Jurkat cells assessed as PARP cleavage at 50 nM after 48 hrs by annexin-V FITC/7-ADD staining-based flow cytometric analysis (reference value: 6.5%); assay type: functional
A549 [18] = test: Inhibition of microtubule polymerization in human A549 cells assessed as total disruption of interphase microtubule network at 1 uM after 8 hrs by immunofluorescence microscopy; assay type: cell-based; in short: as §1
Jurkat [19] = test: Induction of apoptosis in human Jurkat cells assessed as cells with active form of caspase-3 at 50 nM after 48 hrs by annexin-V FITC/7-ADD staining-based flow cytometric analysis (reference value: 7.1%); assay type: functional
Jurkat [20] = test: Induction of apoptosis in human Jurkat cells assessed as procaspase-2 cleavage at 50 nM after 24 hrs by Western blotting; assay type: functional, cell-based; in short: as §2
Paracentrotus lividus [21] = test: Toxicity against Paracentrotus lividus embryo post hatching; assay type: organism-based; conditions: in vivo
Jurkat [22] = test: Cell cycle arrest in human Jurkat cells assessed as accumulation of cells in G0/G1 phase at 2 uM after 24 hrs by propidium iodide staining-based flow cytometry; assay type: functional
In short: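 Jurkat cells treated 24 h; DNA content after propidium iodide staining measured by flow cytometry for cell cycle distribution.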

Paracentrotus lividus [23] = test: Toxicity against Paracentrotus lividus embryo at 40 to 68 uM after 2.5 hrs; assay type: organism-based; conditions: in vivo
In short: (§4)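 P. lividus hatched blastulae exposed to compound; larval (pluteus) malformations, gastrulation and morphogenesis abnormalities, and developmental abnormalities/embryo death scored microscopically, the latter after 2.5 h of treatment.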

Paracentrotus lividus [24] = test: Antimitotic activity against Paracentrotus lividus embryo assessed as abnormal gastrula formation at 10 to 20 uM by microscopic analysis; assay type: functional, organism-based; in short: as §4
Paracentrotus lividus [25] = test: Antimitotic activity against Paracentrotus lividus embryo assessed as larval malformation at 4 to 5 uM post hatching by microscopic analysis; assay type: functional, organism-based; in short: as §4
Jurkat [26] = test: Induction of apoptosis in human Jurkat cells assessed as reduction in procaspase-8 levels at 2 uM after 24 hrs by Western blotting; assay type: functional, cell-based
In short: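 Jurkat cells treated 24 h; total lysates prepared in SDS–Laemmli sample buffer and immunoblotted with anti-procaspase-8 monoclonal antibody; β-actin as loading control.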

Paracentrotus lividus [27] = test: Induction of apoptosis in Paracentrotus lividus embryo assessed as developmental abnormalities at 40 to 68 uM after 2.5 hrs; assay type: functional, organism-based; in short: as §4
A549 [28] = test: Cell cycle arrest in human A549 cells assessed as accumulation of cells in G2/M phase after 24 hrs by propidium iodide staining-based flow cytometry; assay type: functional; conditions: A549, 24 h
Jurkat [29] = test: Cell cycle arrest in human Jurkat cells assessed as accumulation of cells in G2/M phase at 25 nM after 24 hrs by propidium iodide staining-based flow cytometry; assay type: functional; in short: as §3
Jurkat [30] = test: Induction of apoptosis in human Jurkat cells assessed as hypodyploid cells at 50 nM after 48 hrs by annexin-V FITC/7-ADD staining-based flow cytometric analysis in presence of 50 uM Z-VAD-fmk pan-caspase inhibitor; assay type: functional

SMILES | EC (Paracentrotus lividus [2]) | IC50 (A549 [3]) | EC (Paracentrotus lividus [4]) | EC (Paracentrotus lividus [6]) | inhibition (A549 [7]) | Activity (Jurkat [8]) | IC50 (Jurkat [9]) | Activity (Jurkat [10]) | Activity (Jurkat [11]) | inhibition (A549 [12]) | inhibition (A549 [13]) | Activity (Jurkat [14]) | Activity (Jurkat [16]) | Activity (Jurkat [17]) | inhibition (A549 [18]) | Activity (Jurkat [19]) | Activity (Jurkat [20]) | other results
COc1cc(-c2c3c(nc4cc5c(cc24)OCO5)COC3=O)cc(OC)c1OC | >4000 nM | 11.9 µM | >4000 nM | >4000 nM | – | – | – | – | – | – | – | – | – | – | – | – | – | inhibition (A549 [1]): Active; IC50 (P388): > 253 µM; Activity (A549 [5]): inactive
COc1ccc2c(c1)NC1=C(C(=O)OC1)C2c1cc(OC)c2c(c1)OCO2 (stereo not drawn) | 0.5 nM | 0.0151 µM | 50 nM | 5 nM | Active | Active | 0.0175 µM | Active | inactive | Active | Active | 54.9% | Active | 38.3% | Active | 27.8% | Active | Activity (Jurkat [15]): Active
COc1cc(C2C3=C(COC3=O)Nc3cc4c(cc32)CCCC4)cc(OC)c1OC (stereo not drawn) | 50 nM | 0.0565 µM | 100 nM | 200 nM | Active | – | – | – | – | Active | Active | – | – | – | Active | – | – | Activity (Paracentrotus lividus [21]): Toxic
COc1cc([C@@H]2c3cc4c(cc3[C@@H](O[C@@H]3O[C@@H]5CO[C@@H](C)O[C@H]5[C@H](O)[C@H]3O)[C@H]3COC(=O)[C@H]23)OCO4)cc(OC)c1O [ETOPOSIDE] | 2000 nM | – | >68000 nM | >68000 nM | – | – | – | – | – | – | – | – | – | – | – | – | – | Activity (Jurkat [22]): Active; Activity (Paracentrotus lividus [23]): Toxic; Activity (Paracentrotus lividus [24]): Active; Activity (Paracentrotus lividus [25]): Active; Activity (Jurkat [26]): Active; Activity (Paracentrotus lividus [27]): Active
COc1cc([C@@H]2c3cc4c(cc3[C@H](O)[C@H]3COC(=O)[C@H]23)OCO4)cc(OC)c1OC [PODOFILOX] | 20 nM | 0.00747 µM | 500 nM | 50 nM | Active | Active | 0.025 µM | Active | inactive | Active | Active | 55.6% | Active | 40.7% | Active | 28% | Active | EC50 (A549 [28]): 0.0165 µM; Activity (Jurkat [29]): Active
COC(=O)C[C@H](NC(=O)[C@H](C)NC(=O)[C@@H](NC(=O)OCc1ccccc1)C(C)C)C(=O)CF (Cbz-Val-Ala-Asp(OMe)-CH2F) | – | – | – | – | – | – | – | – | – | – | – | – | – | – | – | – | – | Activity (Jurkat [30]): 28.4%
